Measured values from different studies.
Target: Focal adhesion kinase 1 (PTK2, Homo sapiens, UniProt Q05397)

SMILES | effect on | technique | tested at | remaining binding
C[C@@H](c1ccc(-n2cnc3c(N)ncnc32)cc1)N1CCc2nn(C)c(Cc3ccccc3)c2C1=O | binding | competition with immobilised ligand | 0.1 µM | 87%
N#Cc1ccccc1CSc1nnc2c(n1)[nH]c1ccccc12 | binding | competition with immobilised ligand | 10 µM | 98%
O=C(c1ccc(Nc2ncc(Cl)c(-c3ccc(Cl)s3)n2)cc1)N1CCC(N2CCCC2)CC1 | binding | competition with immobilised ligand | 1 µM | 41%
COc1cnc(Nc2cccc(S(N)(=O)=O)c2)nc1N1CCN(c2ccccc2)C(=O)C1 | binding | competition with immobilised ligand | 1 µM | 99%
Cc1cc(-c2cc(C(F)(F)F)ccc2O[C@H]2C[C@@]2(CNS(=O)(=O)c2ccc([N+](=O)[O-])cc2)c2ccc(F)cc2F)[nH]n1 | cell-free assay | competition with immobilised ligand | 0.3 µM | 22%
c1ccc(N2CCN(Cc3nc4ccccc4[nH]3)CC2)nc1 | binding | competition with immobilised ligand | 1 µM | 86%
CC1CCCN1c1nccc(-c2cnn3ncccc23)n1 (stereo not shown) | binding |  | 1 µM | 100%
Cc1cnc(Nc2ccc(C(=O)N3CCC(N4CCCC4)CC3)cc2)nc1-c1cc2ccccc2s1 | binding | competition with immobilised ligand | 1 µM | 100%
CC(=O)C1=C(C)N(c2cccc(C(F)(F)F)c2)C(=O)N[C@@H]1c1ccc(C#N)nc1 | cell-free assay | competition with immobilised ligand | 1 µM | 100%
CN(C)c1nccc(-c2cnc3ncccn23)n1 | binding |  | 1 µM | 100%
COc1cnc(Nc2cccc(S(N)(=O)=O)c2)nc1N1CCN(c2ccccc2)CC1 | binding | competition with immobilised ligand | 1 µM | 100%
C[C@@H]1CCN(c2nccc(-c3cnn4ncccc34)n2)C1 | binding |  | 1 µM | 100%
O=C(Nc1c[nH]nc1C(=O)NC1CCNCC1)c1cc(F)cc(F)c1 | binding | competition with immobilised ligand | 1 µM | 91%
O=C(NS(=O)(=O)c1ccc(NCC2CCOCC2)c([N+](=O)[O-])c1)c1ccc(N2CCN(Cc3ccc(C(F)(F)F)cc3-c3ccc(Cl)cc3)CC2)cc1Oc1cnc2[nH]ccc2c1 | cell-free assay | competition with immobilised ligand | 1 µM | 100%
C[C@@H]1CN(c2ccc3ncc(-c4ccc5[nH]nc(C6CC6)c5c4)n3n2)C[C@H](C)O1 | binding | competition with immobilised ligand | 50 nM | 98%
O=C(O)c1cc(-c2ccc(C3CCNCC3)cc2)c2ccc(-c3ccc(C(F)(F)F)cc3)cc2c1 | cell-free assay | competition with immobilised ligand | 1 µM | 100%
O=C(c1ccc(Nc2ncc(Cl)c(-c3cc4ccccc4s3)n2)cc1)N1CCC(N2CCCC2)CC1 | binding | competition with immobilised ligand | 1 µM | 78%
c1cnn2ncc(-c3ccnc(N4CCC45COC5)n3)c2c1 | binding |  | 1 µM | 99%
Cc1c(C(=O)O)cc(-c2ccc(C3CCNCC3)cc2)c2ccc(-c3ccc(C(F)(F)F)cc3)cc12 | binding | competition with immobilised ligand | 1 µM | 100%
COc1ncc2cc3ccccc3nc2c1C#N | cell-free assay | competition with immobilised ligand | 5 µM | 100%
CNC(=O)Nc1ccc2c(c1)[C@@]1(CC2)OC(=O)N(CC(=O)N(Cc2ccc(F)cc2)[C@@H](C)C(F)(F)F)C1=O | cell-free assay | competition with immobilised ligand | 1 µM | 100%
FC(F)(F)Oc1cccc(-c2cnc3ccc(-c4ccncc4)nn23)c1 | cell-free assay | competition with immobilised ligand | 5 µM | 83%
